The source of these data is the array DNA melting data of Ke et al. (doi:10.1101/2024.01.08.574731).

Data set [1] in a line: melting temperature; fluorescence melt of hairpins on a sequencing array, two-state fit, raised by 9.35 °C to match UV melts. Conditions: sodium 0.088 M. The gist of the method:
(§1)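 Cy3 fluorescence of library hairpins on a sequenced MiSeq flow cell, with annealed Cy3 and quencher oligos, was imaged in 50 mM Na-HEPES pH 8.0, 25 mM NaCl in 2.5 °C steps up to 60 °C. Signals were normalised to pre-quench Cy3 and to control variants. Melting temperature and folding enthalpy came from bootstrapped two-state fits, inverse-variance combined over four replicates. Fitted temperatures were raised by 9.35 °C to match UV melts.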

Data set [2] in a line: folding enthalpy; higher = less favourable; fluorescence melt of hairpins on a sequencing array, two-state fit. As to conditions: sodium 0.088 M. Summed up:
as §1

For GTCGTCGGAAACGATGAC (((.(((....))).))), the Tm in data set [1] came to 55.5 °C. For the same sequence, the folding enthalpy in data set [2] is -44.4 kcal/mol.
The corresponding values for GCATGGAAACATGC (((((....))))) are 57.4 °C and -30.9 kcal/mol.
The corresponding values for GTATACGAAAGTAAATAC ((((((....)))..))) are 27.7 °C and -14.8 kcal/mol.
For the sequence GCTATCGAAAGATCCAGC ((((((....)))..))), the Tm in data set [1] came out at 26.1 °C. Also, in data set [2], the folding enthalpy is -13.3 kcal/mol.
The corresponding values for GCCATCGAAAGATCAGGC ((((((....)))..))) are 37.7 °C and -24.9 kcal/mol.
In the same order, the values of CGGGATCGGAAACGACCG (((..(((....)))))) are 40 °C and -22.6 kcal/mol.
The corresponding values for GGGCTGGGAAACTAGCCC (((((.(....).))))) are 58.1 °C and -45.3 kcal/mol.
Turning to GGCTTCGAAAGAAACGCC ((((((....)))..))), in data set [1], the Tm was determined as 43.8 °C. Also, in data set [2], the folding enthalpy was -26.1 kcal/mol.
The corresponding values for GGCCACGAAAGTGTCGCC ((((((....)))..))) are 50 °C and -21.3 kcal/mol.
The corresponding values for GCGGAGAGCCGC ((((....)))) are 54.4 °C and -17.4 kcal/mol.
Take GATCGTGAAGACGATC ((((((....)))))): the Tm in data set [1] was found to be 57 °C. The folding enthalpy in data set [2] was -31.5 kcal/mol.
For the sequence GTTTTTGCGAAAGCAAAC (((..(((....)))))), the Tm in data set [1] worked out at 35.2 °C. For the same sequence, the folding enthalpy in data set [2] was -11.9 kcal/mol.
As for GGCGTTGGAAACAGCGTC (.((.((....)).)).), the Tm in data set [1] was determined as 44.6 °C. Moreover, the folding enthalpy in data set [2] was -21.9 kcal/mol.
In the same order, the values of GTTAGCGAAAGCTCAAC ((((((....))).))) are 32.7 °C and -11.8 kcal/mol.
With GATCCGGGGCGGATC ((((((...)))))), in data set [1], the Tm came to 56 °C. In addition, the folding enthalpy in data set [2] was -37.2 kcal/mol.
In the same order, the values of GCAAGAGAAATCTTGC ((((((....)))))) are 52.8 °C and -38.3 kcal/mol.
GATCTGCCTGCAGATC ((((((....)))))): the Tm in data set [1] was found to be 62.6 °C. In data set [2], the folding enthalpy was -43.3 kcal/mol.
In the same order, the values of GATCTACAAGTAGATC ((((((....)))))) are 48.2 °C and -34.2 kcal/mol.
The corresponding values for GATCAGCCCCTGATC ((((((...)))))) are 49.2 °C and -36.2 kcal/mol.
In the case of GGTTAGAAATAACC (((((....))))), the Tm in data set [1] turned out to be 40 °C. Further, the folding enthalpy in data set [2] is -16.4 kcal/mol.
In the case of GGCTCCGAAAGGACGGCC ((((((....)))..))), the Tm in data set [1] came to 51.2 °C. Moreover, in data set [2], the folding enthalpy was -20.8 kcal/mol.
The corresponding values for CGACACGGAAACGTTCG (((.(((....)))))) are 42 °C and -35 kcal/mol.
GTATACTCGAAAGAGTAC (((..(((....)))))): the Tm in data set [1] amounted to 35 °C. Besides, the folding enthalpy in data set [2] is -11.6 kcal/mol.
The corresponding values for GCTGAAACGAAAGTTAGC (((..(((....)))))) are 35 °C and -20.6 kcal/mol.
GCCGCTCCGAAAGGAGGC (((..(((....)))))): the Tm in data set [1] is 55.4 °C. Moreover, the folding enthalpy in data set [2] was -9.81 kcal/mol.
The corresponding values for GATGCAGGAAACTGTGTC ((..(((....)))..)) are 35.5 °C and -27.1 kcal/mol.
As for GTTAACGAAAGTTGAAAC ((((((....)))..))), the Tm in data set [1] came to 24.9 °C. Moreover, the folding enthalpy in data set [2] was -11.1 kcal/mol.
For GAGTTGAAAAACTC (((((....))))), in data set [1], the Tm stood at 44.7 °C. For the same sequence, in data set [2], the folding enthalpy is -22 kcal/mol.
Regarding GATCCAACTTTGGATC ((((((....)))))), in data set [1], the Tm is 51 °C. Also, the folding enthalpy in data set [2] is -43.3 kcal/mol.
The corresponding values for GTAGCCACGAAAGTGTAC (((..(((....)))))) are 22.3 °C and -9.72 kcal/mol.
The corresponding values for GCCTTGGGAAACCAAGGC (((((((....))))))) are 68.8 °C and -44.1 kcal/mol.
Regarding GCGTCCGAAAGGATCGC ((((((....))).))), the Tm in data set [1] was found to be 59.5 °C. Besides, the folding enthalpy in data set [2] was -37.8 kcal/mol.
As to GAGGTAGGAAACTACCCC (.(((((....))))).), the Tm in data set [1] was 39.1 °C. For the same sequence, in data set [2], the folding enthalpy is -12.1 kcal/mol.
As to GGCGGGCCGAAAGGCGCC (((..(((....)))))), in data set [1], the Tm came to 62.3 °C. Besides, the folding enthalpy in data set [2] is -13.2 kcal/mol.
The corresponding values for GACTCCCCGAAAGGGGTC (((..(((....)))))) are 31.4 °C and -7.79 kcal/mol.
The corresponding values for GTCCGAGCGAAAGCTGAC (((..(((....)))))) are 37.2 °C and -14.5 kcal/mol.
Regarding GCCTCGGGAAACTGGGGC (((.(.(....).).))), in data set [1], the Tm was 47.4 °C. Also, the folding enthalpy in data set [2] was -37.5 kcal/mol.
